Data set [1] has as its system chymotrypsin. Kind of data set: Percentage of intact compound after chymotrypsin cleavage at 37 degree C for 120 min. In kind it is ADME. Conditions: read-out: Stability. The method, boiled down: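 Inhibitor (5 mM stock, diluted 1:100 by volume) incubated with bovine α-chymotrypsin (625 ng/mL solution) for 120 min at 37 °C. Intact compound and cleaved free acid quantified by reverse-phase HPLC (50–75% acetonitrile in 0.1% TFA over 25 min). Result given as percent intact compound relative to the initial amount.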

Data set [2] concerns the target T1, Chymotrypsinogen A (Bos taurus, UniProt P00766). Kind of data set: In vitro inhibition of bovine alpha chymotrypsin. The method, boiled down: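 Bovine pancreatic α-chymotrypsin (type I-S, 47 ng/mL) with N-succinyl-Ala-Ala-Pro-Phe-pNA (1.5 mM) in 50 mM HEPES pH 7.4 containing 0.1 mM NaCl, across a range of inhibitor concentrations. Incubated 120 min at 37 °C, then A405 read. IC50 taken from dose-inhibition curves, in triplicate. Chymostatin served as control.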

The target of data set [3] is T2, Serine protease 1 (Bos taurus, UniProt P00760).
T2 sequence (P00760 whole entry): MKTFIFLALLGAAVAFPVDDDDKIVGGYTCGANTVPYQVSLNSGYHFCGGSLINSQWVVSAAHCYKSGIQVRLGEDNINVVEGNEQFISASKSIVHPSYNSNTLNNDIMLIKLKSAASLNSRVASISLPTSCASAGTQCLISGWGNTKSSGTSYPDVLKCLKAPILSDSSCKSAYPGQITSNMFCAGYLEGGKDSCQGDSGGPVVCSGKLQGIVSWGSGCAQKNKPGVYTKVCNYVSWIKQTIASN
The experiment in a line: Compound was tested by chromogenic assay for the inhibition of serine proteases like Bovine trypsin. In short, it runs like this:
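Trypsin (1 U/mL; named porcine pancreatic in the methods, bovine in the table footnote) with Bz-L-Arg-pNA (1 mM) in 50 mM HEPES pH 7.4 containing 0.1 mM NaCl, with varied inhibitor concentrations. Incubated 120 min at 37 °C, then A405 read. IC50 from dose-inhibition curves, with leupeptin as control.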

Data set [4] concerns the target T1, Chymotrypsinogen A. The experiment in a line: Compound was evaluated for inactivation of bovine alpha-Chymotrypsin Kinetic constant(Ki).
The target of data set [5] is Chymotrypsin-like elastase family member 1 (Sus scrofa, UniProt P00772). The experiment in a line: Compound was tested by chromogenic assay for the inhibition of serine proteases like Porcine Elastase. In short, it runs like this: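 Purified porcine pancreatic elastase (type III) with chromogenic substrate N-succinyl-Ala-Ala-Ala-pNA in 50 mM HEPES, pH 7.4, with NaCl. Enzyme and substrate were mixed with a range of inhibitor concentrations and held at 37 °C for 120 min. Activity was read as absorbance at 405 nm. IC50 was taken from dose-inhibition curves, with elastatinal as the reference inhibitor.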

The target of data set [6] is T3, Chymase (Homo sapiens, UniProt P23946).
T3 sequence (P23946 whole entry): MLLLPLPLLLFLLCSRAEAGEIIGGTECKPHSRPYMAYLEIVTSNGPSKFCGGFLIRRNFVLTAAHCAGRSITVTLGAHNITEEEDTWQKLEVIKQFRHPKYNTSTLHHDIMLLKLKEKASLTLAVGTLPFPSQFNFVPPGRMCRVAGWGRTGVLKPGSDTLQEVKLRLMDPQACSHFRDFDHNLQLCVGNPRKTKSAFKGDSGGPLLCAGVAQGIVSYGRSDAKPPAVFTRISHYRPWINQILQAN
Kind of data set: Compound was tested by chromogenic assay for the inhibition of human Serine protease chymase.

Data set [7] concerns the target T4, Cathepsin G (Homo sapiens, UniProt P08311).
T4 sequence (P08311 whole entry): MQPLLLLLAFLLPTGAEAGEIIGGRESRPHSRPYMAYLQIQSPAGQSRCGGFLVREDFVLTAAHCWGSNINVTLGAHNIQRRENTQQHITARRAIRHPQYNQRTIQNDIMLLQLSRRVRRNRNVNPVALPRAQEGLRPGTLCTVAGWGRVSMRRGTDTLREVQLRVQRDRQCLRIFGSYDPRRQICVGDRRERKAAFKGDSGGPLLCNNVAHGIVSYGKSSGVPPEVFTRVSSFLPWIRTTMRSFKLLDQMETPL
The experiment in a line: Compound was tested by chromogenic assay for the inhibition of serine proteases like Human cathepsin G.

The IC50 is the concentration that inhibits the measured activity by half.

Some results are limits rather than exact numbers.

Chain of Chymotrypsin-like elastase family member 1 (P00772 whole entry): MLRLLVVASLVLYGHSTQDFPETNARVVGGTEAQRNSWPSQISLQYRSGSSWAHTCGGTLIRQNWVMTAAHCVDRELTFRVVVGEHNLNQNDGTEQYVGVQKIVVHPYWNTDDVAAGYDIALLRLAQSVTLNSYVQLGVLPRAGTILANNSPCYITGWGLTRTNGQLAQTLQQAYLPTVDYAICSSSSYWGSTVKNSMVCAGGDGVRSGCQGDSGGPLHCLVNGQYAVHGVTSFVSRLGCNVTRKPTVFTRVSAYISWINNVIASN

For `CCCCCCCC(NC(=O)c1ccc(C#N)cc1)C(C)(C)C(=O)N[C@@H](Cc1ccccc1)C(=O)OCC` (stereo not given in full), in data set [1], the remaining at 2 h was less than 1%.
As to `CCCCCCC(NC(=O)OC(C)(C)C)C(C)(C)C(=O)N[C@@H](Cc1ccccc1)C(=O)OCC` (stereo not given in full), the values for the 50% inhibitory concentration (IC50) in data set [2] and in data set [3] were 1000 nM and 6300 nM, respectively.
Consider `CCCCCCCCCCCCC(NC(=O)c1ccc(C#N)cc1)C(C)(C)C(=O)N[C@@H](Cc1ccccc1)C(=O)OCC` (stereo not given in full), for which the IC50 in data set [2] came to 4200 nM; in data set [3], 220000 nM.
For `CCCCCCC(NC(=O)c1ccc(C#N)cc1)C(C)(C)C(=O)N[C@@H](Cc1ccccc1)C(=O)OCC` (stereo in doubt; 3), the IC50 in data set [2] is 2.6 nM; in data set [3], 540 nM; in data set [5], 7 nM. Moreover, in data set [4], the Ki stood at 4.5 nM.
As for `CCCCCCC(NC(=O)c1ccc(C#N)cc1)C(C)(C)C(=O)N[C@@H](Cc1ccccc1)C(=O)OCC` (stereo in doubt; 3-F), the values for the half-maximal inhibitory concentration (IC50) in data set [2] and in data set [5] were 1.6 nM and 8.6 nM, respectively.
`CCOC(=O)[C@H](Cc1ccccc1)NC(=O)C(C)(C)C(CCc1ccccc1)NC(=O)c1ccc(C#N)cc1` (stereo not given in full) registered an IC50 in data set [2] of 250 nM.
As to `CCCCC(NC(=O)c1ccc(C#N)cc1)C(C)(C)C(=O)N[C@@H](Cc1ccccc1)C(=O)OCC` (stereo not given in full), the half-inhibitory concentration (IC50) in data set [2] worked out at 27000 nM; in data set [6], 510000 nM; in data set [5], 710000 nM.
`CCCCCCC(NC(=O)c1ccc(C#N)cc1F)C(C)(C)C(=O)N[C@@H](Cc1ccccc1)C(=O)OCC` (stereo not given in full): the remaining at 2 h in data set [1] was 6%.
As to `CCCCCCC(NC(=O)c1ccc(C#N)cc1)C(C)(C)C(=O)N[C@@H](Cc1ccccc1)C(=O)OC` (stereo not given in full), the IC50 in data set [2] stood at 1100 nM; in data set [7] it was 1500 nM; in data set [5], 4200 nM. In addition, in data set [1], the remaining at 2 h was 98%. The molecule also registered a Ki in data set [4] of 12000 nM.
Regarding `CCCCCCCCCCC(NC(=O)c1ccc(C#N)cc1)C(C)(C)C(=O)N[C@@H](Cc1ccccc1)C(=O)OCC` (stereo not given in full), the remaining at 2 h in data set [1] came out at 16%.
Turning to `CC(C)(C(=O)OC(=O)C(C)(C)C(CCc1ccccc1)NC(=O)c1ccc(C#N)cc1)C(CCc1ccccc1)NC(=O)c1ccc(C#N)cc1` (stereo not given), the values for the IC50 in data set [2] and in data set [3] were 2.1 nM and 300 nM, respectively.
With `CCCCCCC(NC(=O)c1ccc(C#N)cc1)C(C)(C)C(=O)N[C@@H](Cc1ccccc1)C(=O)OCCC` (stereo not given in full), the values for the IC50 in data set [2], in data set [3] and in data set [5] were 230 nM, 17000 nM and 270 nM, respectively. Further, the remaining at 2 h in data set [1] is 97%. The molecule also yielded a Ki in data set [4] of 340 nM.
In the case of `CCCCCCC(NC(=O)c1ccc(C#N)cc1)C(C)(C)C(=O)N[C@@H](Cc1ccccc1)C(=O)OCc1ccccc1` (stereo not given in full), the IC50 in data set [2] is 230000 nM.
Turning to `CCCCCCC(NC(=O)c1ccccc1)C(C)(C)C(=O)N[C@@H](Cc1ccccc1)C(=O)OCC` (stereo not given in full), the IC50 in data set [2] stood at 17000 nM; in data set [3], 560000 nM. Further, the remaining at 2 h in data set [1] is less than 1%.
`CCCCCCC(NC(=O)c1ccc(C#N)cc1)C(C)(C)C(=O)N[C@@H](Cc1ccccc1)C(=O)OC(C)(C)C` (stereo not given in full) yielded an IC50 in data set [2] of 73000 nM. In other words, the double-digit micromolar range.
On to `CCOC(=O)[C@H](Cc1ccccc1)NC(=O)C(C)(C)C(CC)NC(=O)c1ccc(C#N)cc1` (stereo not given in full), for which the IC50 in data set [2] came out at 3400 nM. Besides, in data set [1], the remaining at 2 h was found to be 91%.
As to `CCCCCCC(NC(=O)c1ccc(C#N)cc1)C(C)(C)C(=O)N[C@@H](Cc1ccccc1)C(=O)OCC` (stereo in doubt; 3-R), the IC50 in data set [2] stood at 5.1 nM; in data set [5], 14 nM.
On to `CCCCCCC(NC(=O)c1ccc(C#N)cc1)C(C)(C)C(=O)N[C@@H](Cc1ccccc1)C(=O)OC(C)C` (stereo not given in full), for which the IC50 amounted to 86 nM in data set [2], 150 nM in data set [6], 6700 nM in data set [3] and 200 nM in data set [5]. Further, in data set [1], the remaining at 2 h was found to be 98%. Besides, the Ki in data set [4] came to 70 nM.
As to `CCCCCC(NC(=O)c1ccc(C#N)cc1)C(C)(C)C(=O)N[C@@H](Cc1ccccc1)C(=O)OCC` (stereo not given in full), the remaining at 2 h in data set [1] is 3%.
On the same count and under the same terms, for `CCCC(NC(=O)c1ccc(C#N)cc1)C(C)(C)C(=O)N[C@@H](Cc1ccccc1)C(=O)OCC` (stereo not given in full) the value was 11%.
As to `CCCCCCCCC(NC(=O)c1ccc(C#N)cc1)C(C)(C)C(=O)N[C@@H](Cc1ccccc1)C(=O)OCC` (stereo not given in full), the IC50 was 8600 nM in data set [2], 6600 nM in data set [7] and 2700 nM in data set [5]. The remaining at 2 h in data set [1] was found to be 61%.
As to `CCOC(=O)[C@H](Cc1ccccc1)NC(=O)C(C)(C)C(CC(C)C)NC(=O)c1ccc(C#N)cc1` (stereo not given in full), the remaining at 2 h in data set [1] was 41%.
Take `CCOC(=O)[C@H](Cc1ccccc1)NC(=O)C(C)(C)C(NC(=O)c1ccc(C#N)cc1)C(C)C` (stereo not given in full): the IC50 worked out at 2200 nM in data set [2] and 60000 nM in data set [3]. For the same molecule, in data set [1], the remaining at 2 h was 90%.
In data set [2], `CCCCCCC(NC(=O)c1ccco1)C(C)(C)C(=O)N[C@@H](Cc1ccccc1)C(=O)OCC` (stereo not given in full) returned an IC50 of 12000 nM.

Source of the values: ChEMBL document CHEMBL1132421, “N-[2,2-dimethyl-3-(N-(4-cyanobenzoyl)amino)nonanoyl]-L-phenylalanine ethyl ester as a stable ester-type inhibitor of chymotrypsin-like serine proteases: structural requirements for potent inhibition of alpha-chymotrypsin” (J Med Chem, 1999).
